According to ChEMBL document CHEMBL1123321, “Synthesis and evaluation of 2-substituted 1-methyl-1-(4-tolylsulfonyl)hydrazines as antineoplastic agents” (1986):

Experiments:
Format in all cases: functional
[1] = test system: Mus musculus; assay: Compound was evaluated for antineoplastic activity against mice bearing L1210 leukemia. Optimum effective daily dose administered once daily for 6 consecutive days
In short: (§1)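 L1210 leukemia was carried and implanted ip in mice as in earlier work. Starting 24 h after implantation, drug was given ip once daily for 6 days across a range of doses, as a Tween 80/saline suspension. Survival was scored as %T/C, the mean survival of treated over control ×100.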

[2] = test system: Mus musculus; assay: Compound was evaluated for antineoplastic activity against mice bearing […], Optimum effective daily dose administered once daily for 6 consecutive days
In short: (§2)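 B16 melanoma tissue was dispersed in serum-free Fischer's medium (1 g per 5 mL), and 0.2 mL was implanted ip per mouse. Starting 24 h after implantation, drug was given ip once daily for 6 days across a range of doses, as a suspension in 20% aq. Tween 80 and isotonic saline. Groups were five mice; vehicle controls were included. %T/C was mean survival time of treated over control ×100.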

[3] = organism: Mus musculus; assay: Compound was evaluated for antineoplastic activity against mice bearing L1210 leukemia. Average change in body weight from onset to termination of therapy..
In short: (§3)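 In L1210-bearing mice, dosing was ip once daily for 6 days, beginning 24 h after implantation, with groups of five. The vehicle was a Tween 80/saline suspension. Body weight was recorded, and the read-out was the mean % change in body weight from the start to the end of therapy.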

[4] = organism: Mus musculus; assay: Compound was evaluated for antineoplastic activity against mice bearing L1210 leukemia.; in short: as §1
[5] = organism: Mus musculus; assay: Compound was evaluated for antineoplastic activity against mice bearing B6 melanoma.; in short: as §2
[6] = organism: Mus musculus; assay: Compound was evaluated for antineoplastic activity against mice bearing B16 melanoma; in short: as §2
[7] = test system: Mus musculus; assay: Compound was evaluated for antineoplastic activity against mice bearing B16 melanoma, optimum effective daily dose administered once daily for 6 consecutive days; in short: as §2
[8] = test system: Mus musculus; assay: Compound was evaluated for antineoplastic activity against mice bearing L1210 leukemia, optimum effective daily dose administered once daily for 6 consecutive days; in short: as §1
[9] = organism: Mus musculus; assay: Compound was evaluated for antineoplastic activity against mice bearing L1210 leukemia. Average change in body weight from onset to termination of therapy; in short: as §3
[10] = organism: Mus musculus; assay: Compound was evaluated for antineoplastic activity against mice bearing B16 melanoma.; in short: as §2

| Structure (SMILES) | OD [1] | OD [2] | Average change in body weight [3] | T/C [4] | Average change in body weight [5] | T/C [5] | Average change in body weight [6] | OD [7] | OD [8] | Average change in body weight [9] | Max T/C [6] | Average change in body weight [10] |
| --- | --- | --- | --- | --- | --- | --- | --- | --- | --- | --- | --- | --- |
| Cc1ccc(S(=O)(=O)N(C)NSc2ccccc2[N+](=O)[O-])cc1 | 50 mg/kg | 100 mg/kg | 15.5% | 151% | -2% | 99% |  |  |  |  |  |  |
| Cc1ccc(S(=O)(=O)N(C)NP(=O)(Oc2ccccc2)Oc2ccccc2)cc1 | 150 mg/kg | 100 mg/kg | 20.9% | 99% | 7.4% | 91% |  |  |  |  |  |  |
| Cc1ccc(S(=O)(=O)N(C)NC(=O)c2ccccc2)cc1 | 50 mg/kg | 150 mg/kg | 7.5% | 167% | 6.8% | 96% |  |  |  |  |  |  |
| CCS(=O)(=O)NN(C)S(=O)(=O)c1ccc(C)cc1 |  |  |  |  |  |  | -1.1% | 50 mg/kg |  |  |  |  |
| Cc1ccc(S(=O)(=O)N(C)NC(=O)c2ccc([N+](=O)[O-])cc2)cc1 | 100 mg/kg | 50 mg/kg | -6.3% | 133% | 3.9% | 97% |  |  |  |  |  |  |
| Cc1ccc(S(=O)(=O)N(C)NS(C)(=O)=O)cc1 |  |  |  |  |  |  | -1.9% | 10 mg/kg | 30 mg/kg | -7.9% |  |  |
| Cc1ccc(S(=O)(=O)N(C)NC(=O)/C=C/c2ccccc2)cc1 | 50 mg/kg | 150 mg/kg | 14.8% | 94% | 1.8% | 94% |  |  |  |  |  |  |
| Cc1ccc(S(=O)(=O)N(C)NS(=O)(=O)Cc2ccccc2)cc1 |  |  |  |  |  |  | -2.4% | 50 mg/kg | 50 mg/kg | 10.8% | 172% |  |
| Cc1ccc(S(=O)(=O)N(C)NP(=O)(c2ccccc2)c2ccccc2)cc1 | 50 mg/kg | 150 mg/kg | 5.8% | 100% | 0.7% | 112% |  |  |  |  |  |  |
| Cc1ccc(S(=O)(=O)NN(C)S(=O)(=O)c2ccc(C)cc2)cc1 |  |  |  |  |  |  |  | 150 mg/kg | 50 mg/kg | 3.7% |  | -2.7% |
